Measured values published in article PMC10733988 (ACS Omega, 2023).

What was measured:
Recombinant human MAO-A = target: T1, Recombinant human MAO-A (Homo sapiens, UniProt P21397); test: MAO-A inhibition enzyme assay; assay type: biochemical; conditions: for remaining activity at 10 µM: read-out: residual activities at 10 μM (%) MAO-A
T1 sequence (P21397 1-527): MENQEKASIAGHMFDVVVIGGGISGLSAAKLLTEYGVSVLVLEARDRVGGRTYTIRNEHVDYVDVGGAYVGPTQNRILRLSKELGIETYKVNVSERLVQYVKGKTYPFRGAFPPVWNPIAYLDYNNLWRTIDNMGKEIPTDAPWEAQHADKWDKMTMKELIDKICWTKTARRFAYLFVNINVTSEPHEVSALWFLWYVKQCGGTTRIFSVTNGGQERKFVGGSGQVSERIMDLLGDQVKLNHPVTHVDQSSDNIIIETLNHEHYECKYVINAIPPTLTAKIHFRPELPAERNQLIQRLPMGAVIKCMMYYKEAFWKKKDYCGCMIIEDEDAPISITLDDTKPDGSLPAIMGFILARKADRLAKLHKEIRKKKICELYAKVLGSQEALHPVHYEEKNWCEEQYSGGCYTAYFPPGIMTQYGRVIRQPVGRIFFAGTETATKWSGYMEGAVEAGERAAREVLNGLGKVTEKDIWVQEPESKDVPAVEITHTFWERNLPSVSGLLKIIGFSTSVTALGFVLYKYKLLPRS

Recombinant human MAO-B [1] = target: T2, Recombinant human MAO-B (Homo sapiens, UniProt P27338); test: MAO-B inhibition enzyme assay; assay type: biochemical; conditions: for remaining activity at 10 µM: read-out: residual activities at 10 μM (%) MAO-B; for SI (selectivity index): IC50 for MAO-A / IC50 for MAO-B
T2 sequence (P27338 1-520): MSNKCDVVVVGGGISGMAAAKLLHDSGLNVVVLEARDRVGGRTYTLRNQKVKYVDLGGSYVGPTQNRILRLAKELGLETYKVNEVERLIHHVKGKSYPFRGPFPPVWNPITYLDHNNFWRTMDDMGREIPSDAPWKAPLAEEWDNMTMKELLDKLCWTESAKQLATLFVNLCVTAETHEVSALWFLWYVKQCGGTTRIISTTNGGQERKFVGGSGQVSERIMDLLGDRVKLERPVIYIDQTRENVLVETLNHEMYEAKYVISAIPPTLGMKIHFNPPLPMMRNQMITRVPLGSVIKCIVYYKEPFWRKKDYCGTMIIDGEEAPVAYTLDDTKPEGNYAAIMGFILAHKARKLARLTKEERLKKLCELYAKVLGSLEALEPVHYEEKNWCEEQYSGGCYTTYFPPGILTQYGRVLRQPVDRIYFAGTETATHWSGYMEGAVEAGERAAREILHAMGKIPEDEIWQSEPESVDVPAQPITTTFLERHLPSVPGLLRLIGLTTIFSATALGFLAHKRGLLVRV

BBB permeability assay = assay type: in vitro ADME; conditions: for Papp / prediction (BBB permeation): PAMPA; for prediction (BBB permeation): class from Pe
Method in brief: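 Passive BBB permeation is estimated with a non-cell PAMPA: a filter membrane (0.45 µm pore, 125 µm thick) soaked in n-dodecane sits between donor and acceptor wells. Test compound stocks (10 mM in DMSO, kept at 0 °C) are diluted in buffer to final 1, 0.1 and 0.01 mM, with DMSO below 1% (v/v). Pe is calculated from donor and receptor absorbance, filter area (0.45 cm²), compartment volumes and time.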

Recombinant human MAO-B [2] = target: T2, Recombinant human MAO-B; test: Reversibility of MAO-B inhibition by dialysis; assay type: biochemical; conditions: dialysis method
Recombinant human MAO-B [3] = target: T2, Recombinant human MAO-B; test: MAO-B enzyme kinetics; assay type: biochemical; conditions: for type of MAO-B inhibition: Lineweaver-Burk plot
Method in brief: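 Recombinant human MAO-B in 50 mM sodium phosphate (pH 7.2), 25 °C, 30 min. Benzylamine was the substrate, tested at five concentrations, and product formation was followed continuously as absorbance change at 250 nm. Reactions were started by adding substrate to the enzyme mixture, with three inhibitor conditions per test compound. Inhibition type came from Lineweaver–Burk plots and Ki from secondary plots.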

SMILES	IC50 (Recombinant human MAO-A)	remaining activity at 10 µM (Recombinant human MAO-A)	IC50 (Recombinant human MAO-B [1])	remaining activity at 10 µM (Recombinant human MAO-B [1])	SI (selectivity index) (Recombinant human MAO-B [1])	Papp (BBB permeability assay)	prediction (BBB permeation) (BBB permeability assay)	reversibility of MAO-B inhibition (Recombinant human MAO-B [2])	Ki (Recombinant human MAO-B [3])	type of MAO-B inhibition (Recombinant human MAO-B [3])	Pe (cm/s) (BBB permeability assay; PAMPA effective permeability)
O=C(NN=Cc1ccc(Cl)cc1)c1ccccc1 [ACH1]	> 40 µM	96 ± 8.49%	0.36 ± 0.04 µM	10.7 ± 2.52%							
O=C(NN=Cc1ccc(Br)cc1)c1ccccc1 [ACH2]	> 40 µM	131 ± 2.9%	1.65 ± 0.21 µM	30.2 ± 0.95%							
O=C(NN=Cc1ccc(F)cc1)c1ccccc1 [ACH3]	> 40 µM	109 ± 7.07%	0.22 ± 0.02 µM	7.08 ± 1.25%							
O=C(NN=Cc1ccc(Cl)cc1)c1ccc(Cl)cc1 [ACH4]	> 40 µM	92.1 ± 1.86%	0.37 ± 0.006 µM	20.2 ± 1.68%	> 108.11						
O=C(NN=Cc1ccc(Br)cc1)c1ccc(Cl)cc1 [ACH5]	> 40 µM	70.6 ± 4.16%	1.54 ± 0.04 µM	35.8 ± 1.88%	> 25.97						
O=C(NN=Cc1ccc(F)cc1)c1ccc(Cl)cc1 [ACH6]	> 40 µM	117 ± 1.86%	8 ± 0.037 µM	46.4 ± 1.68%	> 5.00						
O=C(NN=Cc1ccccc1)c1ccc(Cl)cc1 [ACH7]	> 40 µM	127 ± 3.48%	12.8 ± 0.026 µM	43.5 ± 4.56%	> 3.13						
O=C(NN=Cc1ccc(Cl)cc1)c1ccc(Br)cc1 [ACH8]	20.2 ± 0.57 µM	59.6 ± 3.12%	0.2 ± 0.09 µM	18.3 ± 3.45%	101.10						
O=C(NN=Cc1ccc(Br)cc1)c1ccc(Br)cc1 [ACH9]	> 40 µM	101 ± 1.86%	> 40 µM	98.2%							
O=C(NN=Cc1ccc(F)cc1)c1ccc(Br)cc1 [ACH10]	23.4 ± 0.56 µM	61.8 ± 6.24%	0.14 ± 0.011 µM	11.7 ± 1.42%	167.29	5.12 ×10⁻⁶ cm/s	CNS+ (Pe > 4.00 × 10^–6 cm/s: CNS+ (high permeation))	reversible inhibitors of MAO-B	0.097 ± 0.0021 µM	competitive MAO-B inhibitors	
O=C(NN=Cc1ccccc1)c1ccc(Br)cc1 [ACH11]	> 40 µM	102 ± 4.64%	5.2 ± 0.056 µM	39 ± 5.61%	> 7.69						
O=C(NN=Cc1ccc(Cl)cc1)c1ccc(F)cc1 [ACH12]	4.85 ± 0.83 µM	37.6 ± 2.24%	5.6 ± 0.1 µM	33.8%	0.87						
O=C(NN=Cc1ccc(Br)cc1)c1ccc(F)cc1 [ACH13]	11.6 ± 0.07 µM	38.5 ± 5.44%	0.18 ± 0.01 µM	-50.9%	64.44						
O=C(NN=Cc1ccc(F)cc1)c1ccc(F)cc1 [ACH14]	19.6 ± 1.41 µM	63.8 ± 1.76%	0.15 ± 0.02 µM	-14.4%	130.47	4.98 ×10⁻⁶ cm/s	CNS+ (Pe > 4.00 × 10^–6 cm/s: CNS+ (high permeation))	reversible inhibitors of MAO-B	0.1 ± 0.038 µM	competitive MAO-B inhibitors	
C#CCN(C)[C@H](C)Cc1ccccc1 [selegiline, reference compound]							CNS+ (Pe > 4.00 × 10^–6 cm/s: CNS+ (high permeation))				5.69 ± 0.04 cm/s
